# This is a sample that favours compounds with a hit; in the whole collection about 2.7% have one here.
# TPT1 inhibitor: inhibitors of Candida albicans tRNA 2'-phosphotransferase TPT1; recombinant caTPT1, FP RNA substrate dephosphorylation; inhibition, % at 5 µM; 0.81% of 300,000 active;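 active = inhibition above the mean of all tested compounds plus 3 SD, set per screening campaign, cut at about 24% in these data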;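 also: plate controls were DMSO alone for no effect and ferristatin control at 100 nM for full effect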
# CSN inh: CSN deneddylation inhibition. inhibition, % at 12.5 µM. 0.38% of 360,000 active. Q92905. Purified CSN, SCF-Nedd8-OG deneddylation, fluorescence polarization. AID 651999;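 active = pattern-corrected inhibition above about 35%, with an unprinted fluorescence ratio check between 0.5 and 1.5, limit read from the data, passing the limit was not always enough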;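 also: 0% = enzyme with substrate and 100% = substrate without enzyme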
#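 Material: human Csn5 produced in HEK293T cells; Input: enzyme 0.24 nM; Reagent: SCFSkp2-Nedd8OG substrate at 10 nM final; Dosing: 12.5 µM compound; Incubation: 90 min reaction at room temperature; Detection: fluorescence polarization of the substrate; Evaluation: % inhibition of substrate cleavage by Csn5; Control set: substrate-only high control, full reaction low control.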
# NadD block: inhibitors of Staphylococcus aureus NadD. purified NadD enzyme, colorimetric absorbance read-out. inhibition, % at 20 µM. 0.78% of 360,000 active; in the data active = inhibition above about 26%
# Rpn11 inh: blocks the human proteasome subunit Rpn11; 0.59% of 360,000 active; O00487; inhibition, % at 20 µM; AID 588493; human 26S proteasome, Ub4-pepOG fluorescence polarization; 20S core pre-blocked with epoxomicin;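 active = inhibition at 20 µM, scaled to each plate's controls, above about 33%, limit read from the data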
# HNF4A DNA FP: change in binding of human HNF4 alpha to DNA. P41235. HNF4a-FITC DNA binding, fluorescence polarization, 1 h. activity change, % at 10 µM. 0.3% of 360,000 active. AID 1224865; in the data active = activity change above about 30%, passing the limit was not always enough
# Target sequence (P41235 whole entry, looked up): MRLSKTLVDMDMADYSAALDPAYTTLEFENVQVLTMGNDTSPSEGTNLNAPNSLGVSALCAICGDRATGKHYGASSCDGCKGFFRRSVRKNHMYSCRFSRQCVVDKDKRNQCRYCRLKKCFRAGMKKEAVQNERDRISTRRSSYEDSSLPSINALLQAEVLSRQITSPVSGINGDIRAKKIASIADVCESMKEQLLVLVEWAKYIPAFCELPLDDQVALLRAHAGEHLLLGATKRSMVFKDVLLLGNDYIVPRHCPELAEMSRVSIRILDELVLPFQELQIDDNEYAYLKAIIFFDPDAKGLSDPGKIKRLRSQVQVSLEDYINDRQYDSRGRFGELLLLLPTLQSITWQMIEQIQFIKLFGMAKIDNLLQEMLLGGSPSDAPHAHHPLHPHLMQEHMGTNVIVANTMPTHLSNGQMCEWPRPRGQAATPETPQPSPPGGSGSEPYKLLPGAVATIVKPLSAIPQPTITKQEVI
# PP1 inh: blocks human PP1-alpha phosphatase, a PP5 counter-screen; P62136; purified PP1alpha, OMFP fluorescence; inhibition, % at 6.7 µM; 0.9% of 320,000 active; AID 2235;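 active = inhibition above the mean inhibition of all tested compounds plus 3 SD, computed separately for each screening campaign, cut at about 15% in these data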
# caTPT1 confirm: TPT1 (C. albicans) inhibition, confirmation; shares compounds with TPT1 inhibitor; recombinant caTPT1, fluorescence polarization, RNase T1 coupled; inhibition, % at 5 µM; 74% of 2,400 active; AID 2149;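 active = inhibition above the primary screen limit, the mean inhibition of all tested compounds plus 3 SD, cut at about 25% in these data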
# RNase T1 inh: RNase T1 inhibition in TPT1 counter-screen; inhibition, % at 5 µM; shares compounds with TPT1 inhibitor; RNase T1 cleavage, fluorescence polarization, 1536-well; 83% of 2,400 active; AID 2153;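 active = inhibition above the solvent-only control well mean plus 3 SD, limit set per screening run, cut at about 23% in these data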;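 also: plate controls were DMSO wells with enzyme for no effect and wells without RNase T1 for full effect; inhibitors block cleavage so intact labeled substrate keeps polarization high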
# Target sequence (P00651 whole entry, looked up): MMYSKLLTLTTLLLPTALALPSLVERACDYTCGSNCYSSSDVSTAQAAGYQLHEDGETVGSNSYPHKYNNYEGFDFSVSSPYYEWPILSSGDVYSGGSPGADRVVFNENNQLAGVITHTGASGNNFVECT
# PP1 inh confirm: confirmation of human PP1 phosphatase inhibitors | purified PP1alpha, OMFP substrate fluorescence | shares compounds with PP1 inh | inhibition, % at 6.7 µM | 52% of 1,900 active;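 active = mean PP1 inhibition above a set limit taken from the earlier primary screen, cut at about 15% in these data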
# PP5 inh counter: inhibits human PP5 phosphatase in PP1 counter-screen. shares compounds with PP1 inh. purified PP5c, OMFP fluorescence. inhibition, % at 6.7 µM. 4% of 1,900 active. AID 2360;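 active = mean PP5 inhibition over triplicate wells above about 9.5% taken from the earlier PP1 screen, limit read from the data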
# Rpn11 confirm: Rpn11 inhibition confirmation, single concentration | shares compounds with Rpn11 inh | purified human 26S proteasome, Ub4-pepOG fluorescence polarization; proteasome pretreated with epoxomicin | inhibition, % at 20 µM | 29% of 1,900 active | AID 602318
# MMP-2 counter: MMP-2 (human) inhibition counter-screen; shares compounds with Rpn11 inh; recombinant MMP-2, FRET peptide cleavage fluorescence; inhibition, % at 20 µM; 4% of 1,900 active; AID 602330;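 also: human MMP-2 activated beforehand with APMA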
# Thrombin inh: thrombin (bovine) inhibition counter-screen; shares compounds with Rpn11 inh; bovine thrombin cleavage of Ub4-pepOG, fluorescence polarization; inhibition, % at 20 µM; 13% of 1,900 active; AID 602333;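 active = mean inhibition at least 40% at 20 µM, or signal 3 deviations below plate average, so some actives read negative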;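 also: plate controls were thrombin with DMSO for no effect and buffer wells lacking thrombin for full effect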
# NadD conf: confirmation of Staphylococcus aureus NadD inhibitors. shares compounds with NadD block. purified S. aureus NadD, colorimetric enzyme assay. inhibition, % at 20 µM. 13% of 2,000 active; in the data active = inhibition mostly above about 42%, no sharp cut-off; inactive = mostly below about 42%
# * = called active by the depositor; · = not tested or not shown. Rule as the data show it, unless noted: active = inhibition above about 40%; inactive = the rest.
SMILES,TPT1 inhibitor,CSN inh,NadD block,Rpn11 inh,HNF4A DNA FP,PP1 inh,caTPT1 confirm,RNase T1 inh,NadD conf,others
N#CC1=C(N)n2c(s/c(=C\c3cccs3)c2=O)=C(C#N)C1c1cccs1 (centres undefined),54.0*,66.2*,49.1*,·,64.6,2.6,42.2*,54.1*,5.2,
CCOc1ccc2nc(N3C(=O)/C(=C/c4ccccc4)NC3=S)sc2c1,25.7*,19.4,32.9*,·,-0.6,-1.9,35.3*,45.1*,7.8,
CCN(CC(=O)Nc1cc(Cl)ccc1C)C(=O)CCS(=O)(=O)c1ccc(Cl)cc1,-0.8,-2.8,-1.4,7.5,2.5,3.0,·,·,·,
O=C(O)/C=C/c1cn(-c2ccccc2)nc1-c1ccc(-c2ccc([N+](=O)[O-])cc2)o1,68.9*,11.7,49.1*,·,-15.8,8.7,84.3*,91.0*,9.3,
O=C1C2C(C(=O)N1Cc1ccco1)C1C=CC2C12CC2 (centres undefined),-0.6,-2.8,-1.7,0.9,-0.5,-0.6,·,·,·,
CC(=O)c1cccc(NC(=O)CSc2nnc(-c3ccncc3)o2)c1,·,-0.2,2.7,1.0,-3.1,-3.1,·,·,·,
COc1ccc(-c2cc(C(F)(F)F)c3c(n2)sc2c(O)cc(=O)[nH]c23)c(OC)c1,68.9*,123.2,29.6*,·,90.4,14.9,82.1*,84.7*,44.7,
Cn1c(SSc2ccc(-c3cccnc3)n2C)ccc1-c1cccnc1,·,4.5,-5.1,14.1,-1.0,·,·,·,·,
CCOc1ccc(NC(=O)c2ccc(NC(=O)CSc3nc4ccccc4c(=O)[nH]3)cc2)cc1,52.8*,5.3,43.0*,3.4,-2.3,-3.5,-0.2,2.4,7.2,
CNC(=O)NC(=O)C(C)OC(=O)c1c2c(nc3ccccc13)/C(=C/c1cccs1)CC2 (centres undefined),27.4*,13.6,32.6*,·,24.0,14.3,30.2*,42.4*,20.4,
N#Cc1cc(O)c(-n2nnc3ccccc32)cc1C#N,5.4,-5.1,-0.8,3.1,6.1,-4.4,·,·,·,
O=C(Cc1ccccc1)Nc1ccc(N2CCCC2)cc1,35.8*,10.6,40.8*,13.2,7.6,25.0*,18.9,26.4*,16.6,PP1 inh confirm=-11.3;PP5 inh counter=-1.1
Cc1noc(C)c1NC(=O)N(C)C[C@H]1Oc2ccc(NC(=O)Nc3ccccc3)cc2C(=O)N([C@H](C)CO)C[C@@H]1C,·,0.2,2.9,1.0,0.6,·,·,·,·,
CCCSc1nnc(NC(=O)c2sc3nc(-c4cccs4)ccc3c2N)s1,66.3*,8.6,36.5*,76.4*,33.4,14.4,22.7,27.5*,10.2,Rpn11 confirm=61.4*;MMP-2 counter=-31.5;Thrombin inh=13.6
COc1ccc(C2=NN(c3nc(-c4ccccc4)c(CC(=O)O)s3)C(c3ccco3)C2)cc1 (centres undefined),59.7*,42.8*,61.3*,68.8*,18.6,9.0,36.9*,49.4*,71.9*,Rpn11 confirm=24.5;MMP-2 counter=23.9;Thrombin inh=17.1
CCn1c2ccccc2c2c3ncc4cccn4c3ccc21,33.0*,28.2,39.4*,·,24.0,9.5,15.1,22.1*,4.8,
O=C(C1=C(O)C(=O)N(CCN2CCOCC2)C1c1ccc([N+](=O)[O-])cc1)c1cc2ccccc2o1 (centres undefined),-0.1,7.0,16.5,-4.3,-0.1,14.3,·,·,·,
O=S(=O)(c1ccc(NC(=S)N/N=C/c2c3ccccc3cc3ccccc23)cc1)N1CCOCC1,72.6*,2.8,33.6*,17.8,27.8,9.8,99.5*,104.5*,28.1,
O=C(O)C(Cc1ccccc1)N1C(=O)c2cccc3cccc(c23)C1=O (centres undefined),-7.0,-11.8,-1.1,-0.9,-1.2,2.7,·,·,·,
O=C(O)c1cc(-c2ccc(/C=C3\NC(=O)N(c4ccccc4)C3=O)o2)ccc1Cl,-4.4,24.3,-3.3,-3.4,-17.6,-2.8,·,·,·,
Cc1nc(N2N=C(c3ccc(Cl)cc3)CC2c2ccco2)sc1C(=O)N(C)C (centres undefined),-1.6,2.2,10.2,15.9,-0.6,1.4,·,·,·,
CCNc1ccc(Br)cc(C(=O)/C=C/c2ccc(Cl)cc2Cl)c1=O,68.7*,28.0,39.4*,24.5,15.0,9.2,84.5*,92.4*,11.1,
NNC(=O)c1oc2nc(-c3cccs3)cc(-c3ccco3)c2c1N,49.5*,-45.0,35.7*,17.1,16.3,7.8,46.7*,56.9*,2.2,
C=CCn1c(=O)/c(=C/c2ccc(C)o2)s/c1=C(/C#N)C(=O)c1ccccc1,105.6*,44.9*,30.3*,·,50.1,3.2,144.0*,141.9*,2.9,
CCc1cccc2cc3c(N)c(C(=O)Nc4ccc(S(=O)(=O)N5CCCC5)cc4)sc3nc12,38.8*,24.6,44.1*,·,13.1,5.8,32.9*,42.4*,16.3,
N#C/C(=C\c1ccc(-c2ccc(C(=O)O)cc2)o1)C(=O)NCC1CCCO1 (centres undefined),4.2,2.1,-2.8,1.3,-2.5,7.0,·,·,·,
CN(C1CCCCC1)S(=O)(=O)c1ccc(SCC(=O)C(C)(C)C)nc1,·,5.7,-0.1,5.1,-1.7,·,·,·,·,
Cc1sc2nc(SCC(=O)N3CCOCC3)[nH]c(=O)c2c1-c1ccccc1,0.7,5.5,3.7,10.2,9.0,-7.2,·,·,·,
O=C(Nc1ccc(F)cc1F)NC1CCCCCCC1,·,1.9,-2.1,7.5,1.7,·,·,·,·,
CCOc1ccc(N2C(=O)C3Sc4[nH]c(=O)sc4C(/C=C/c4ccccc4)C3C2=O)cc1 (centres undefined),50.9*,16.1,32.0*,·,34.3,8.1,34.2*,40.5*,46.0,

# Screening data from PubChem BioAssay.
